GSTO1 counter = counter-screen for RBBP9 inhibitors: inhibitors of human GSTO1; recombinant GSTO1, activity-based probe fluorescence polarization; inhibition, % at 5.96 µM; hit rate 1.1% among 300,000; AID 1974;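 active means inhibition above the campaign mean inhibition plus 3 SD, cut at about 35% in these data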
Target sequence (P78417 whole entry, looked up): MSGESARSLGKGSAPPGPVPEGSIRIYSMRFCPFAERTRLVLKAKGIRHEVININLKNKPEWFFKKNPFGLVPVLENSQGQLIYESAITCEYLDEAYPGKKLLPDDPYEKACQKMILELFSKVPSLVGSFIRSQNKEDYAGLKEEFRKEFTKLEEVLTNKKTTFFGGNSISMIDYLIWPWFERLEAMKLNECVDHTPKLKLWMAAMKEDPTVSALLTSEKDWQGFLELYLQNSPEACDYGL
DTT redox prof = compounds producing H2O2 with reducing agent – biochemical, NIH compound library profiling, artefact control for MLSCN library redox annotation, primary screen; DTT-dependent redox cycling H2O2, phenol red/HRP absorbance; 100% = 100 µM peroxide control, 0% = buffer; activation, % at 10 µM; hit rate 0.03% among 200,000; AID 878;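 active means activation of at least 50% relative to the plate's high and low controls in the primary single-dose screen; inactive means activation below 50%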;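 further: compound incubated with DTT at 0.8 mM final as the reducing agent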
UBC9 SUMO inh = SUMOylation inhibition; AID 2006; hit rate 0.36% among 290,000; P63279; inhibition, % at 35 µM; HTRF SUMOylation assay, SAE1/SAE2 + UBC9, in vitro; in the data active means inhibition above about 50%, passing the limit was not always enough
Target sequence (P63279 whole entry, looked up): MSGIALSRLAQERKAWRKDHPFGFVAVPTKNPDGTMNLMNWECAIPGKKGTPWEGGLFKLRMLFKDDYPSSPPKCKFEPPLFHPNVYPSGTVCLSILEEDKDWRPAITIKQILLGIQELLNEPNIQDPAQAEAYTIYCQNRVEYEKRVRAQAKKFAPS
HKDC1 inh = HKDC1 (human) hexokinase inhibition. recombinant HKDC1, G6PDH/diaphorase resazurin coupled fluorescence. inhibition, % at 20 µM. hit rate 0.16% among 340,000. AID 493160;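 active means inhibition above about 35% when tested at 20 µM, limit read from the data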
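Material – in-house recombinant HK5 (HKDC1) enzyme · Quantity – HKDC1 at 5 µg/mL · Buffer or medium – pH 8.0 Tris buffer with 10 mM MgCl2 · Reagent – glucose with 1 mM ATP · Dosing – single 20 µM dose · Times – reaction time 90 min, room temperature, protected from light · Technique – resorufin fluorescence at 613 nm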
Apaf-1 inh = human Apaf-1 inhibition; reconstituted apoptosome caspase-3 activity, DEVD-Rh110 fluorescence; inhibition, % at 20 µM; hit rate 0.71% among 330,000; AID 489030; active means inhibition of at least 40% at 20 µM
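System – cell-free apoptosome with Apaf-1, procaspase-3 and caspase-9 · Buffer or medium – pH 7.5 Hepes buffer with CHAPS, BSA, DTT · Also added – cytochrome c with DEVD-Rh110 · Times – 30 min compound preincubation, 50 min activation, room temperature · Technique – Rh110 fluorescence intensity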
GSTO1 confirm = GSTO1 (human) inhibition, confirmation | shares compounds with GSTO1 counter | recombinant GSTO1, probe fluorescence polarization | inhibition, % at 5.96 µM | hit rate 54% among 2,400 | AID 2176;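 active means inhibition above the primary screen's cutoff, its mean inhibition plus 3 SD, cut at about 35% in these data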;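 further: loss of polarization as inhibitors block binding of rhodamine sulfonate ester activity probe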
GSTO1 ABPP inh = inhibitors of recombinant human GSTO1. shares compounds with GSTO1 counter. gel ABPP SE-Rh probe fluorescence. inhibition, % at 1 µM. hit rate 30% among 130. AID 463110;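 active means inhibition of the enzyme GSTO1 above about 75%, limit read from the data; inactive means inhibition below that limit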
Large screens that a line does not name were inactive (follow-up assays come after a bar, where shown). Hits are enriched below; roughly 1.4% of the tested compounds scored in any of these assays.

c1ccc(N2CCN(Cc3ccnc4ccccc34)CC2)cc1	none
CNc1ccc(Br)cc(C(=O)/C=C/c2ccc3c(c2)OCO3)c1=O	GSTO1 counter 54.8 | GSTO1 confirm inactive
CCC(=O)N1CCN(c2nc(CC)nc3sc4c(c23)CCCC4)CC1	none (no result: DTT redox prof)
Cc1ccc(NS(=O)(=O)c2cc(C(=O)N(C)C3CCN(C)CC3)ccc2Cl)cc1Cl	none (no result: GSTO1 counter, DTT redox prof, UBC9 SUMO inh)
CCN(Cc1nc(-c2ccc(OC)c(OC)c2)no1)C(=O)c1ccoc1C	none (no result: DTT redox prof)
O=C(CC1SC(N2CCOCC2)=NC1=O)Nc1cc([N+](=O)[O-])ccc1Cl (configuration not stated)	none
O=C(NCc1ccc2[nH]c3c(c2c1)CCCC3)c1ccc(S(=O)(=O)N2CCOCC2)cc1	none
COC(=O)c1ccccc1NC(=O)C1CCN(S(=O)(=O)c2cc(C)ccc2OC)CC1	GSTO1 counter 74 | GSTO1 confirm inactive
COc1ccc(CCNC(=O)c2noc(C(C)C)c2[N+](=O)[O-])cc1OC	GSTO1 counter 39 (no result: DTT redox prof) | GSTO1 confirm inactive
NNC(=O)c1ccc(CN2C(=O)c3cccc4cccc2c34)cc1	none
CC(=O)N1c2ccc(S(=O)(=O)N(C)CC(=O)NC(C)c3ccccc3)cc2CC1C (configuration not stated)	none (no result: DTT redox prof)
CCc1nn(CC(=O)NC2CCN(Cc3ccccc3)CC2)c(=O)c2cc3cc(F)ccc3n12	none (no result: DTT redox prof)
COc1ccc(C(=O)Nc2ccc(O)c3ccccc23)cc1	GSTO1 counter 49 (no result: DTT redox prof, UBC9 SUMO inh) | GSTO1 confirm inactive
COCCNC(=O)C(=O)N/N=C(\C)CC(=O)Nc1ccc(Cl)cc1Cl	GSTO1 counter 71 | GSTO1 confirm inactive
Oc1ccc(-c2cn3ccccc3n2)cc1O	GSTO1 counter 43 (no result: DTT redox prof) | GSTO1 confirm inactive
O=c1[nH]c2ccc(Br)cc2c(-c2ccccc2)c1CN1CCOCC1	GSTO1 counter 64 | GSTO1 confirm inactive
C=CCN=c1scc(C)n1/N=C/c1ccc(O)c(O)c1	GSTO1 counter 95.5 | GSTO1 confirm inactive
Oc1c(CN2CCN(c3ccccc3)CC2)cc(Br)c2cccnc12	GSTO1 counter 38 (no result: DTT redox prof, Apaf-1 inh) | GSTO1 confirm inactive
COc1ccc(S(=O)(=O)NC2CCSc3ccccc32)cc1OC (configuration not stated)	none (no result: DTT redox prof)
O=C1/C(=C/c2cccs2)SC(=S)N1NS(=O)(=O)c1ccccc1	none (no result: DTT redox prof)
COC(=O)c1ccc(NS(=O)(=O)c2ccc(OC)cc2)cc1	none
O=C(Nc1ccccc1)NN(C(=O)CCl)c1ccccc1	GSTO1 counter 82 (no result: DTT redox prof) | GSTO1 confirm 88
O=C(CSc1nnc(NC(=O)c2ccccc2F)s1)NC1CC1	none (no result: DTT redox prof)
CCN(C[C@H]1N[C@@](Cc2ccccc2)(C(=O)OC)[C@H]2C(=O)N(C)C(=O)[C@@H]12)C(=O)Nc1ccccc1	none (no result: GSTO1 counter, DTT redox prof, UBC9 SUMO inh)
COC(=O)C1=C(C)N(Cc2ccc(C)cc2)C(=O)/C1=C\c1ccc(O)c(OC)c1	none
CC(=O)c1c(C)nc(-c2ccc(Cl)cc2)nc1N	none
Cc1ccc2nc(/C(C#N)=C\c3ccc([N+](=O)[O-])o3)[nH]c2c1	GSTO1 counter 39 | GSTO1 confirm inactive
O=C(NCc1ccc2[nH]c3c(c2c1)CCCC3)N1CCOCC1	GSTO1 counter 49.2 (no result: HKDC1 inh) | GSTO1 confirm 59.4
COc1ccc(N(Cc2cc(=O)[nH]c3ccccc23)C(=O)CCl)cc1	GSTO1 counter 79 (no result: DTT redox prof) | GSTO1 confirm 95 | GSTO1 ABPP inh inactive
O/N=C(/c1ccc(F)cc1)C1CC1c1c(F)cccc1Cl (configuration not stated)	none (no result: DTT redox prof)
COC(=O)CCC(=O)OC1(C)C(=O)C2=CN(Cc3ccc(OC)cc3)C(c3ccc(OC)cc3)=CC2=C(Br)C1=O (configuration not stated)	GSTO1 counter 38 (no result: DTT redox prof, UBC9 SUMO inh) | GSTO1 confirm 39
Cc1ccc(-c2[nH]ncc2/C=N/n2c(COc3ccccc3)nc3ccccc3c2=O)cc1	none
Cc1cccc[n+]1C1C(c2ccc([N+](=O)[O-])cc2)C(C#N)=C(C(=C=[N-])C#N)NC1(O)C1CC1 (configuration not stated)	GSTO1 counter 40 | GSTO1 confirm 48
CNc1ccc(Br)cc(C(=O)/C=C/c2cc(OC)ccc2OC)c1=O	GSTO1 counter 40.0 | GSTO1 confirm inactive
CC(C)CNC(=O)NC1(C(F)(F)F)Oc2ccccc2O1	GSTO1 counter 51 | GSTO1 confirm inactive
CC(CNc1ccccc1O)C(=O)O (configuration not stated)	GSTO1 counter 45.0 | GSTO1 confirm inactive
O=C(NC1CCN(C(=O)Nc2cccc(Cl)c2)CC1)c1ccco1	none (no result: DTT redox prof)
NC(=O)C1(C(N)=O)OC1c1ccc(Cl)c(Cl)c1 (configuration not stated)	GSTO1 counter 65.5 (no result: DTT redox prof) | GSTO1 confirm 76.9 | GSTO1 ABPP inh inactive
CCn1cc(CN2CCC(n3nccc3NC(=O)c3cccc(F)c3)CC2)cn1	none (no result: DTT redox prof)
COc1ccc(NC(=O)CSCc2cc(=O)n3nc(C4CC4)sc3n2)cc1	GSTO1 counter 38 (no result: DTT redox prof) | GSTO1 confirm inactive
Cn1c(N)c(C(=O)CSc2nnc(C3CC3)n2-c2ccccc2)c(=O)n(C)c1=O	none (no result: GSTO1 counter, DTT redox prof, UBC9 SUMO inh)
CCC(=O)N=c1ccn(C2=Nc3ccccc3NC2=C(C#N)C#N)cc1	GSTO1 counter 62.8 (no result: DTT redox prof) | GSTO1 confirm inactive
O=C(O)c1cc(S(=O)(=O)Nc2ccc3cn[nH]c3c2)ccc1Cl	none (no result: GSTO1 counter, DTT redox prof, UBC9 SUMO inh)
COc1ccc(N/N=C(/N=Nc2nc(C)cc(=O)[nH]2)c2ccccc2)cc1	none
O=C(/C=C/c1c(F)cccc1Cl)N1CCOCC1	none (no result: DTT redox prof)
O=C(NC1CCCCC1)C(c1ccccc1F)N(Cc1ccco1)C(=O)c1ccccn1 (configuration not stated)	GSTO1 counter 38 (no result: DTT redox prof) | GSTO1 confirm inactive
CCNc1nc(NCC)nc(N/N=C/c2ccc(O)c(O)c2)n1	GSTO1 counter 38 | GSTO1 confirm inactive
Nc1scc2c(C(=O)N/N=C/c3ccc(Cl)cc3)nn(-c3ccccc3)c(=O)c12	GSTO1 counter 44.7, Apaf-1 inh 42.4 | GSTO1 confirm inactive
CN1C(=O)NC(c2ccccc2[N+](=O)[O-])C2=C1CCCC2=O (configuration not stated)	GSTO1 counter 71.2 (no result: DTT redox prof) | GSTO1 confirm 37.9
Cc1ccc(-n2nc3ccc(NC(=O)C(C)C)cc3n2)cc1	none
CCN(CC)c1ccc(C=Nc2ccc(C)cc2)c(O)c1	none
CC(=O)N1CCN(CC(=O)Nc2ccccc2Sc2ccc(Cl)cc2)CC1	none
CC(=O)c1c(C)nc(-c2ccc(Cl)cc2)nc1N=CN(C)C	GSTO1 counter 38.2 | GSTO1 confirm inactive
Cc1cc(=O)[nH]c(N=N/C(=N/Nc2ccc(O)cc2)c2ccccc2)n1	GSTO1 counter 52 | GSTO1 confirm inactive
CCCCc1ccc(NC(=S)NCCN2CCOCC2)cc1	none
